Experiments:
[1] = system: Tyrosine-protein kinase ABL1 (Homo sapiens), P00519 [F317L]; experiment: Binding affinity to human non-phosphorylated ABL1 F317L mutant (S229 to K512 residues) expressed in mammalian expression system assessed as residual binding level at 1 uM by Kinomescan method relative to control
Method in brief: (§1)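 Kinome-wide single-concentration binding screen (KINOMEscan) at 1 μM against a panel of 468 purified kinases and mutants. Read-out is relative binding of each kinase compared with control. Selectivity across the panel was summarised as an S(10) score.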

[2] = molecular target: Tyrosine-protein kinase BTK (Homo sapiens) (UniProt Q06187); experiment: Binding affinity to wild-type human full length BTK (M1 to S659 residues) expressed in mammalian expression system assessed as residual binding level at 1 uM by Kinomescan method relative to control
Method in brief: (§2)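 Single-concentration (1 μM) competition-binding screen run by KINOMEscan against a panel of 468 purified kinases and mutants. The read-out is the relative binding activity of the test compound to each kinase.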

[3] = molecular target: Dual specificity protein kinase CLK1 (Homo sapiens) (UniProt P49759); experiment: Binding affinity to wild-type human full length CLK1 (M1 to I484 residues) expressed in bacterial expression system assessed as residual binding level at 1 uM by Kinomescan method relative to control
Sequence of Dual specificity protein kinase CLK1 (Homo sapiens) (P49759 whole entry, looked up, the tested form may be a part): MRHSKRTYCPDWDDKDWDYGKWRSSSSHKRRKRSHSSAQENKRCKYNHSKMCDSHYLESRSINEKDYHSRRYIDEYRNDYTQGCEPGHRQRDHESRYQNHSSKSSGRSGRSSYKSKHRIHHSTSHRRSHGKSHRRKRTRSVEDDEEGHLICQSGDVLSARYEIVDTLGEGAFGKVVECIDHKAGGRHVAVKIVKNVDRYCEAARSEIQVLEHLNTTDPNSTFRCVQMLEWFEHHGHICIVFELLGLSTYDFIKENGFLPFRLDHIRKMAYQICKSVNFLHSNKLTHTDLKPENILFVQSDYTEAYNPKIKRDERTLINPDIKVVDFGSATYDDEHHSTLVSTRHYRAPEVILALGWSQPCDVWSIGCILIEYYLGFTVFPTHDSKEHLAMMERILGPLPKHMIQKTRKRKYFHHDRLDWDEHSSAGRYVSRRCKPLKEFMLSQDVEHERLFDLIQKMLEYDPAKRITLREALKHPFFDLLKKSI
Method in brief: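 KINOMEscan competition binding against 468 purified kinases/mutants, test compound at 1 µM; residual binding relative to control.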

[4] = molecular target: Casein kinase I isoform alpha (Homo sapiens) (UniProt P48729); experiment: Binding affinity to wild-type human partial length CSNK1A1 (M1 to L450 residues) expressed in mammalian expression system assessed as residual binding level at 1 uM by Kinomescan method relative to control
Method in brief: (§3)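 Kinome-wide competition binding screen against a panel of 468 purified kinases/mutants, with the test compound at a single concentration of 1 μM. Read-out is the relative binding activity of each kinase in the presence of compound.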

[5] = molecular target: Fibroblast growth factor receptor 2 (Homo sapiens) (UniProt P21802); experiment: Binding affinity to wild-type human partial length FGFR2 (D457 to E769 residues) expressed in bacterial expression system assessed as residual binding level at 1 uM by Kinomescan method relative to control; method in brief: as §3
Sequence of Fibroblast growth factor receptor 2 (Homo sapiens) (P21802 22-821 limits assumed): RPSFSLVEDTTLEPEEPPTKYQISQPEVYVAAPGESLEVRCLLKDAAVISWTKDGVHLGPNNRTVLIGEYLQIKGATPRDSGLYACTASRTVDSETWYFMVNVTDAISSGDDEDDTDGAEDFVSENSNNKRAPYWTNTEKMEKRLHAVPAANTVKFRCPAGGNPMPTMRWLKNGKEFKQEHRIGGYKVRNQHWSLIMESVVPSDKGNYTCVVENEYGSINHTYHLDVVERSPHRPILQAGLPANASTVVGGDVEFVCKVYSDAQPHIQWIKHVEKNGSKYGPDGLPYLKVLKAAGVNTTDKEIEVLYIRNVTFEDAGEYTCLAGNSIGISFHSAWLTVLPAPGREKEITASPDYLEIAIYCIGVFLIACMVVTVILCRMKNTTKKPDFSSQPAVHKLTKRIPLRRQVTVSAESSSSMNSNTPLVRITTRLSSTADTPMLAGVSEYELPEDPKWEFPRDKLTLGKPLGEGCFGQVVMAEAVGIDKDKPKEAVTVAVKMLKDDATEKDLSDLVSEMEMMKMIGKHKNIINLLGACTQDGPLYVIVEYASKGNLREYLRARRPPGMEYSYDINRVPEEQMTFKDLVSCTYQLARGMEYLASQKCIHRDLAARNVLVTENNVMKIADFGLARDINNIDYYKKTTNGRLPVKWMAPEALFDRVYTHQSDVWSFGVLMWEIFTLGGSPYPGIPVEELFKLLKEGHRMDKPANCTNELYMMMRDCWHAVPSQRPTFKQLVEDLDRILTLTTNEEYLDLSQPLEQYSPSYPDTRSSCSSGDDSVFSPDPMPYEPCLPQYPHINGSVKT

[6] = system: Receptor-type tyrosine-protein kinase FLT3 (Homo sapiens), P36888 [D835Y]; experiment: Binding affinity to human partial length FLT3 D835Y mutant (Q580 to Y969 residues) expressed in bacterial expression system assessed as residual binding level at 1 uM by Kinomescan method relative to control; method in brief: as §1
[7] = molecular target: Glycogen synthase kinase-3 alpha (Homo sapiens) (UniProt P49840); experiment: Binding affinity to wild-type human full length GSK3A (M1 to S483 residues) expressed in bacterial expression system assessed as residual binding level at 1 uM by Kinomescan method relative to control; method in brief: as §2
[8] = molecular target: Tyrosine-protein kinase JAK2 (Homo sapiens) (UniProt O60674); experiment: Binding affinity to wild-type human partial length JAK2 JH1 catalytic domain (A829 to G1132 residues) expressed in mammalian expression system assessed as residual binding level at 1 uM by Kinomescan method relative to control
[9] = molecular target: Serine/threonine-protein kinase STK11 (Homo sapiens) (UniProt Q15831); experiment: Binding affinity to wild-type human full length LKB1 (M1 to Q433 residues) expressed in bacterial expression system assessed as residual binding level at 1 uM by Kinomescan method relative to control; method in brief: as §2
[10] = molecular target: Mitogen-activated protein kinase kinase kinase 1 (Homo sapiens) (UniProt Q13233); experiment: Binding affinity to wild-type human partial length MAP3K1 (L1202 to W1512 residues) expressed in mammalian expression system assessed as residual binding level at 1 uM by Kinomescan method relative to control
[11] = molecular target: Serine/threonine-protein kinase 38 (Homo sapiens) (UniProt Q15208); experiment: Binding affinity to wild-type human partial length NDR1 (N33 to E449 residues) expressed in mammalian expression system assessed as residual binding level at 1 uM by Kinomescan method relative to control
[12] = molecular target: Serine/threonine-protein kinase PLK2 (Homo sapiens) (UniProt Q9NYY3); experiment: Binding affinity to wild-type human partial length PLK2 (H58 to F354 residues) expressed in mammalian expression system assessed as residual binding level at 1 uM by Kinomescan method relative to control
Sequence of Serine/threonine-protein kinase PLK2 (Homo sapiens) (Q9NYY3 whole entry, looked up, the tested form may be a part): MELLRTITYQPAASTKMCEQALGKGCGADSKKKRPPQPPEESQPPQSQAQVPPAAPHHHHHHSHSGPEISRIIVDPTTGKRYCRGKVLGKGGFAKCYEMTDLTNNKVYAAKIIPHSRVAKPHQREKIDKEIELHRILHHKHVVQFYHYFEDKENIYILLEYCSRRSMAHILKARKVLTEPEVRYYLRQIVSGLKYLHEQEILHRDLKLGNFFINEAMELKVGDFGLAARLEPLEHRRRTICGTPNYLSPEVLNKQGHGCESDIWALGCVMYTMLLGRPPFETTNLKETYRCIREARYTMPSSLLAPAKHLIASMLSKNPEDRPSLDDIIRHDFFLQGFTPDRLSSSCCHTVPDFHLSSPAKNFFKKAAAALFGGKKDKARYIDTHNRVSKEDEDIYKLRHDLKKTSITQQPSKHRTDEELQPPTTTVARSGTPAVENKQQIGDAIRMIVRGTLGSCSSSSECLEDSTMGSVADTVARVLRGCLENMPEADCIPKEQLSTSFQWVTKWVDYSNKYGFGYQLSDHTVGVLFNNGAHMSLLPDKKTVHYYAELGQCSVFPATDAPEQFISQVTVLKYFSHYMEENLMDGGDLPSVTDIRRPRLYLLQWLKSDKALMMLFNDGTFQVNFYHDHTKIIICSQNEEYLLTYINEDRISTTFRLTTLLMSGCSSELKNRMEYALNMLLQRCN
Method in brief: (§4)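 KINOMEscan competition binding against a panel of 468 purified kinases/mutants, compound tested at 1 μM; readout is relative binding activity versus control.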

[13] = molecular target: Proto-oncogene tyrosine-protein kinase receptor Ret (Homo sapiens) (UniProt P07949); experiment: Binding affinity to wild-type human partial length RET (E713 to D1014 residues) expressed in bacterial expression system assessed as residual binding level at 1 uM by Kinomescan method relative to control
[14] = molecular target: Dual serine/threonine and tyrosine protein kinase (Homo sapiens) (UniProt Q6XUX3); experiment: Binding affinity to wild-type human full length RIPK5 (M1 to T929 residues) expressed in mammalian expression system assessed as residual binding level at 1 uM by Kinomescan method relative to control
Method in brief: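 Single-concentration KINOMEscan (DiscoverX) binding screen at 1 μM against a panel of 468 purified kinases and mutants. The read-out is binding relative to control.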

[15] = molecular target: NT-3 growth factor receptor (Homo sapiens) (UniProt Q16288); experiment: Binding affinity to wild-type human partial length TRKC (Q531 to G825 residues) expressed in mammalian expression system assessed as residual binding level at 1 uM by Kinomescan method relative to control; method in brief: as §4
Sequence of NT-3 growth factor receptor (Homo sapiens) (Q16288 32-839 limits assumed): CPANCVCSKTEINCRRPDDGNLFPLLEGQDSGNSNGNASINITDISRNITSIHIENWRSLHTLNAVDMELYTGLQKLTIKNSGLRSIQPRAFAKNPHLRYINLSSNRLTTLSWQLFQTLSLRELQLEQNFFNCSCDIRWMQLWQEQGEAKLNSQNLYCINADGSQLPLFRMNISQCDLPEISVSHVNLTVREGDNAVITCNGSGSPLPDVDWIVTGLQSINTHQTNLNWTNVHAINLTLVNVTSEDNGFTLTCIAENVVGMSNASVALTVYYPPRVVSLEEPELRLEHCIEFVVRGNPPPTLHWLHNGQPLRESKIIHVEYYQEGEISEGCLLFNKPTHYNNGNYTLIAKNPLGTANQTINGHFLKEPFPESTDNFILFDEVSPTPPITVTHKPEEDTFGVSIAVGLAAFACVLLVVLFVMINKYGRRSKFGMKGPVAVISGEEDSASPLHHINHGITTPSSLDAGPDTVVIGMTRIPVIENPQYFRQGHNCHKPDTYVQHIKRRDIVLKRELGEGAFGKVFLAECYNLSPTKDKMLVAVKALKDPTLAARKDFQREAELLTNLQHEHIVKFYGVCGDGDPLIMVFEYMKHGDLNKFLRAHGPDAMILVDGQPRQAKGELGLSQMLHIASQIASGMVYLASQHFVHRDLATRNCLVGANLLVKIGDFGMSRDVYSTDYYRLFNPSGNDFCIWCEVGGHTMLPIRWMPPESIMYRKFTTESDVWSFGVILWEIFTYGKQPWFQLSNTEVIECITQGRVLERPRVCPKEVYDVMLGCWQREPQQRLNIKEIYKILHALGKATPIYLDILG

[16] = molecular target: Platelet-derived growth factor receptor beta (Homo sapiens, UniProt P09619); experiment: Inhibition of PDGFRbeta (unknown origin) using poly(4:1 Glu,Tyr) peptide as substrate preincubated for 1 hr followed by addition of ATP and measured after 30 mins by ADP-Glo bioluminescence assay
Sequence of Platelet-derived growth factor receptor beta (P09619 whole entry): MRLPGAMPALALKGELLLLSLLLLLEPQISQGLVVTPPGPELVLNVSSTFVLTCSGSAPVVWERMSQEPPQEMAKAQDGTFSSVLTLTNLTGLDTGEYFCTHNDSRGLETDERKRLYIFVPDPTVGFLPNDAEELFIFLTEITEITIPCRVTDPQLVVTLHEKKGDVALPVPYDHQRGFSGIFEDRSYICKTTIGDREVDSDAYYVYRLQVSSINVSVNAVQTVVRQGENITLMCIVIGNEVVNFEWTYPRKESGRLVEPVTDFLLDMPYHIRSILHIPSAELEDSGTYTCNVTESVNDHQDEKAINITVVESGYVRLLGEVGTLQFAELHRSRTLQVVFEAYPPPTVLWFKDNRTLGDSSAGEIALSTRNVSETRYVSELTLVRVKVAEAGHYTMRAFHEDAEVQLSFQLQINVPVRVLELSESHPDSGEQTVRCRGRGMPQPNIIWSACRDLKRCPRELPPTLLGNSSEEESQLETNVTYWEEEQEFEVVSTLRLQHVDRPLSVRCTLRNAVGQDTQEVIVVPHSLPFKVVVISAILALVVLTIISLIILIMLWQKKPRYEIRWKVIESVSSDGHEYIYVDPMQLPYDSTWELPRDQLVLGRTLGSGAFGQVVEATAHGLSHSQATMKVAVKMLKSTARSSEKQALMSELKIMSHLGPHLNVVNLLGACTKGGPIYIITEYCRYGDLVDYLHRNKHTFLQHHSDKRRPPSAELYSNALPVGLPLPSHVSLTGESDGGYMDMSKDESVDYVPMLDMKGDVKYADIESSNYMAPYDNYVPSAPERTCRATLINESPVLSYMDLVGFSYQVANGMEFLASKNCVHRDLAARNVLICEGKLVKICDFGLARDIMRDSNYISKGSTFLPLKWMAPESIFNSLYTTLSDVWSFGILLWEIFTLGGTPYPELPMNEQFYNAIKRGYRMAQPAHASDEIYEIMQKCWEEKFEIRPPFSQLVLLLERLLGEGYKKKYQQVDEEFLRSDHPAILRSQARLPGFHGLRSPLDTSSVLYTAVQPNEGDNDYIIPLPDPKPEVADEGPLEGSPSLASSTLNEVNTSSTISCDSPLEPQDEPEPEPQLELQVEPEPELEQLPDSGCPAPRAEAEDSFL

[17] = molecular target: Tyrosine-protein kinase ABL1 (Homo sapiens, UniProt P00519); experiment: Inhibition of ABL1 (unknown origin) using poly(4:1 Glu,Tyr) peptide as substrate preincubated for 1 hr followed by addition of ATP and measured after 30 mins by ADP-Glo bioluminescence assay
Sequence of Tyrosine-protein kinase ABL1 (P00519 whole entry): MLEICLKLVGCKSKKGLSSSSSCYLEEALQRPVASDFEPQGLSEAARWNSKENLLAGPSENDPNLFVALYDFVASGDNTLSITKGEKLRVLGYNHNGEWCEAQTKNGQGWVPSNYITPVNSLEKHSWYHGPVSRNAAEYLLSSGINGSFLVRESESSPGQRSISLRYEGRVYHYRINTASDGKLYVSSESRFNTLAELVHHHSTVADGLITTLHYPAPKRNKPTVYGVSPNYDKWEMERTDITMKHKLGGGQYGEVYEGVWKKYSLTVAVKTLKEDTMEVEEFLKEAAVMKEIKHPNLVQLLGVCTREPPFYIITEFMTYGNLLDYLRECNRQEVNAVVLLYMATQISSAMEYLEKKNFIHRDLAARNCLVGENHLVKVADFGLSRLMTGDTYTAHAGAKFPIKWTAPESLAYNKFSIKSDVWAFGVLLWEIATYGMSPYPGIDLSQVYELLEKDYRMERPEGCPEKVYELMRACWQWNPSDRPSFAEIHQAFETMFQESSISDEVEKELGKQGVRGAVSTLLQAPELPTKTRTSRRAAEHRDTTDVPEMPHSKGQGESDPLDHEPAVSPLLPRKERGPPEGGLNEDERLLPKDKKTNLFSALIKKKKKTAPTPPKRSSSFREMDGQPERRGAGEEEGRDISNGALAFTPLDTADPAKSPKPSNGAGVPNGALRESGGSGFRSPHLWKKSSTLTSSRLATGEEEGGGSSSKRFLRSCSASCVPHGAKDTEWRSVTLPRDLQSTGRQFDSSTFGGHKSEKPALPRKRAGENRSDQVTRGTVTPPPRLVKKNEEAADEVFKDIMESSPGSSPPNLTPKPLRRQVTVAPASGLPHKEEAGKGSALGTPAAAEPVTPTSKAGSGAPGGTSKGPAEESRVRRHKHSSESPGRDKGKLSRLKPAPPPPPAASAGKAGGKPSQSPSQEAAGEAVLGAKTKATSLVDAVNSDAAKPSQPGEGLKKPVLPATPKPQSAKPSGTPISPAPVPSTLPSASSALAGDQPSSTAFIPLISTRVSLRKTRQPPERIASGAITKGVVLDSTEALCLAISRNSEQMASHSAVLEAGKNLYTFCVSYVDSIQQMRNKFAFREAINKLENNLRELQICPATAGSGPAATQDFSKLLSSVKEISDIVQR

EOL1 [18] = experiment: Antitumor activity against human EOL-1 cells xenografted in nu/nu mouse assessed as tumor growth inhibition at 25 mg/kg/day, ip; type: functional; conditions: read-out: TGI
Method in brief: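 Female nu/nu mice (6 weeks) given subcutaneous right-flank injection of 5 million EOL-1 cells in PBS/Matrigel 1:1. At 200–400 mm3 tumors, randomized to groups of 6 and dosed daily i.p. for 14 days at 25, 50 or 100 mg/kg/d in 0.5% methylcellulose/0.4% Tween80. Tumor volume = W²×L/2, measured daily.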

EOL1 [19] = experiment: Antitumor activity against human EOL-1 cells xenografted in nu/nu mouse assessed as tumor growth inhibition at 25 to 100 mg/kg/day, ip; type: functional, organism-based
Method in brief: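 Female nu/nu mice, six weeks old; 5 million EOL-1 cells in PBS mixed 1:1 with Matrigel, injected subcutaneously in the right flank. Dosing began once tumors reached 200–400 mm3, with randomization into groups of 6. Daily IP dosing at 25.0, 50.0 or 100 mg/kg/d in 0.5% methocellulose/0.4% Tween80 in water, or vehicle alone, for 14 days. Tumor volume = (W2×L)/2, measured daily. Final tumor weights were also recorded.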

Sequence of Tyrosine-protein kinase ABL1 (Homo sapiens), P00519 [F317L] (P00519 whole entry F317L, the tested form may be a part): as the sequence (P00519 whole entry) above, with F317L counted along it

Work on Cc1ccc(NC(=O)c2ccc(CN(CCN(C)C)C(=O)c3cccnc3)cc2)cc1Nc1nccc(-c2cccnc2)n1 yielded an Activity [1] of 79%, an Activity [2] of 100% and an Activity [3] of 87%. The Activity [4] was 87%, the Activity [5] was 80% and the Activity [6] was 95%. It also gave an Activity [7] of 100%, an Activity [8] of 95% and an Activity [9] of 99%. The Activity [10] was 88%, the Activity [11] was 71% and the Activity [12] was 87%. The Activity [13] was 80%, the Activity [14] was 81% and the Activity [15] was 89%. It also gave an IC50 [16] of 6.11 µM, an IC50 [17] greater than 10 µM and an inhibition in vivo at 25 mg/kg/day (EOL1 [18]) of 71.5%. The TGI (EOL1 [19]) was “Dose-dependent effect”.

Reference: ChEMBL document CHEMBL4229344 (Eur J Med Chem, 2018)
